Laboratory results taken from ChEMBL document CHEMBL2321868, “The discovery of novel potent trans-3,4-disubstituted pyrrolidine inhibitors of the human aspartic protease renin from in silico three-dimensional (3D) pharmacophore searches” (J Med Chem, 2013).

Columns and labels:
[1] = Inhibition of human recombinant pepsin A expressed in Escherichia coli using Dabcyl-E-R-Nle-F-L-S-F-P-EDANS as substrate incubated for 1 hr prior to substrate addition measured after 1 hr by FRET-based enzymatic assay
[2] = target: 5-hydroxytryptamine receptor 2A (Homo sapiens, UniProt P28223); experiment: Inhibition of 5-HT2A (unknown origin)
Sequence of 5-hydroxytryptamine receptor 2A (P28223 whole entry): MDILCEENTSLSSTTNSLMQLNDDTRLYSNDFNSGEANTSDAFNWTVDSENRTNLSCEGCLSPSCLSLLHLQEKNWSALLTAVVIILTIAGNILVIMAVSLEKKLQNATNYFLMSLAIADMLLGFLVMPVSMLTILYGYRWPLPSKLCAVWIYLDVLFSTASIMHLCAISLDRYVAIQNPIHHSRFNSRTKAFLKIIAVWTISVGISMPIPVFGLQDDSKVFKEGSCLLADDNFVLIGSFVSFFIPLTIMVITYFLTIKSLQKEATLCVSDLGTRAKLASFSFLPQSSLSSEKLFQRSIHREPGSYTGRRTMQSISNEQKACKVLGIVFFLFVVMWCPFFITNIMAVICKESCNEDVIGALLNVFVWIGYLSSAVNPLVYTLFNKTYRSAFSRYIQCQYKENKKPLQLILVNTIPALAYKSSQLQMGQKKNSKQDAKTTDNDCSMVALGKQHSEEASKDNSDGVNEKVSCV

[3] = target: Beta-secretase 1 (Homo sapiens, UniProt P56817); experiment: Inhibition of human recombinant BACE-1 expressed in baculovirus-infected insect sf9 cells using RE( EDANS)-EVNLDAEF-K(DABSYL)-R as substrate incubated for 1 hr prior to substrate addition measured after 1 hr by FRET-based enzymatic assay
Sequence of Beta-secretase 1 (P56817 whole entry): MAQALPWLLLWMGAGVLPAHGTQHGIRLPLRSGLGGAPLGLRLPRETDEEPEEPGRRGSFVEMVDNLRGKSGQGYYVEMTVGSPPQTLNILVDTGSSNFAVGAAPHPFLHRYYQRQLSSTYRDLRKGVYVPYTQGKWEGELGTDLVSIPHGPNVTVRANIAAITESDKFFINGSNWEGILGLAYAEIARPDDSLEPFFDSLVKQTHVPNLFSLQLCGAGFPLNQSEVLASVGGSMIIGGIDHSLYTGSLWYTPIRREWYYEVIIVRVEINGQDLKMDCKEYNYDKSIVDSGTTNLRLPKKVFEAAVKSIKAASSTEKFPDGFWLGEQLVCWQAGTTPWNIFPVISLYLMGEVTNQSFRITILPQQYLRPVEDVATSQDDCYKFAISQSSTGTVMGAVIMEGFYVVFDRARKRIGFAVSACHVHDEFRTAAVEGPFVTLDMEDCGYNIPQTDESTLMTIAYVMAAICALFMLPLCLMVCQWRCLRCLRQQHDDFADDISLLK

[4] = target: T1, Adrenergic receptor alpha-1 (Homo sapiens, UniProt P35348+P25100+P35368); experiment: Inhibition of alpha-1 adrenoceptor (unknown origin)
T1 sequence (P35348 whole entry): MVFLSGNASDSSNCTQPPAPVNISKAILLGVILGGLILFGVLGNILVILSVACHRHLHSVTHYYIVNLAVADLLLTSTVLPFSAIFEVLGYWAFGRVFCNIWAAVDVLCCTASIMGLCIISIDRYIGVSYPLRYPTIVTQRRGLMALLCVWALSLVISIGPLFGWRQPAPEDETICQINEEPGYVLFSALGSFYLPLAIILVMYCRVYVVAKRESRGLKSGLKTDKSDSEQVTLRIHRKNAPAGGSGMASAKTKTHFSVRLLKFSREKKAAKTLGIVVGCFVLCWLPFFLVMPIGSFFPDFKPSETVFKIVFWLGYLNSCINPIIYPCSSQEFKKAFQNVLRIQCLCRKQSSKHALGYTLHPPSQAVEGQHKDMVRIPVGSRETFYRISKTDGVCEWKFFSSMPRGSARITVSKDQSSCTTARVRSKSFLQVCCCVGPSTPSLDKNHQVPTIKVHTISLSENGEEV
T1 sequence (P25100 whole entry): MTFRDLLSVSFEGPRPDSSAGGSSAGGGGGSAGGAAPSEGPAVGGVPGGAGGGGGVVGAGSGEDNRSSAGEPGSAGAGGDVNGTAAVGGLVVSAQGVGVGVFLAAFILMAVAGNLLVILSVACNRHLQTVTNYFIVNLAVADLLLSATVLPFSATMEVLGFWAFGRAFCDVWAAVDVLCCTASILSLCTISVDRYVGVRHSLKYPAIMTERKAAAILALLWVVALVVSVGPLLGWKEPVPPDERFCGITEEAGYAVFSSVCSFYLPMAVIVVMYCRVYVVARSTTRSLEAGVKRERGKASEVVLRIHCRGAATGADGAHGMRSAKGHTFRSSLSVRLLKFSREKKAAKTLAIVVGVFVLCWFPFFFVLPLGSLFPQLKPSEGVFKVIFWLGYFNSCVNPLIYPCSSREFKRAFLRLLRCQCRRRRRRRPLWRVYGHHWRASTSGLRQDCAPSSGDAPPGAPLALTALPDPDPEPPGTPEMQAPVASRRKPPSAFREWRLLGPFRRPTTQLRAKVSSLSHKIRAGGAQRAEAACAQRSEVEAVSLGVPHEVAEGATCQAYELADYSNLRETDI
T1 sequence (P35368 whole entry): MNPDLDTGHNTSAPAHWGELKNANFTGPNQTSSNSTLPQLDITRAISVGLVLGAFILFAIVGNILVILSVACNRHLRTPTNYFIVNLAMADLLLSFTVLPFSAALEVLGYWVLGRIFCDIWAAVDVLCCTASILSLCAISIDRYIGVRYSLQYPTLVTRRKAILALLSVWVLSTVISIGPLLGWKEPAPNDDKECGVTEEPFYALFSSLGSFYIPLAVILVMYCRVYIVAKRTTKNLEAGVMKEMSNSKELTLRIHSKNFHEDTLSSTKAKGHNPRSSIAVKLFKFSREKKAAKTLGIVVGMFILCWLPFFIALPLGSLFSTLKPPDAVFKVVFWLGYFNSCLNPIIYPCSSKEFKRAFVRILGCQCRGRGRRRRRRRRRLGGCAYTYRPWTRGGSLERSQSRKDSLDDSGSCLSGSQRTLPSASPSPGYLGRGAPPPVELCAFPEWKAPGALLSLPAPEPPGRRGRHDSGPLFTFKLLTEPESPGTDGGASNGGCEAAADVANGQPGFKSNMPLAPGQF

[5] = target: T2, Renin (Homo sapiens, UniProt P00797); experiment: Inhibition of renin in human plasma using RE(EDANS)IHPFHLVIHTK(Dabcyl)R as substrate incubated for 1 hr prior to substrate addition measured after 2 hrs by FRET-based enzymatic assay
T2 sequence (P00797 whole entry): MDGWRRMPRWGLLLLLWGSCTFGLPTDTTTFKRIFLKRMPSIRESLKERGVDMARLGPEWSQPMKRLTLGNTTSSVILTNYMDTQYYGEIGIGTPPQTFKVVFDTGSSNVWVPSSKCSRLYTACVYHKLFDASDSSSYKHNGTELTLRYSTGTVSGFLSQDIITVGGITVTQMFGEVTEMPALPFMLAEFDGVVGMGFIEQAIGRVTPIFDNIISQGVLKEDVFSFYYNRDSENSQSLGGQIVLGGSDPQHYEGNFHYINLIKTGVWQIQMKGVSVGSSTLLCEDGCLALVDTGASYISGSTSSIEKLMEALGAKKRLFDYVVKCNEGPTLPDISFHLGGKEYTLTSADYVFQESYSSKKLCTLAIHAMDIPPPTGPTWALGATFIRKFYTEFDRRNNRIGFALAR
Method in brief: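 Renin activity measured in the presence of human plasma by FRET cleavage of the quenched peptide substrate. IC50 is the half-maximal inhibition.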

[6] = Plasma clearance in Sprague-Dawley rat at 2 mg/kg, iv by HPLC-MS analysis; assay type: ADME, organism-based; parameters: dose 2 mg/kg, route intravenous
Method in brief: (§1)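 Cannulated, fed Sprague–Dawley rats were given 2 mg/kg intravenously and 6 mg/kg orally. Oral bioavailability came from the two routes. t1/2, plasma clearance and Vdss were estimated. Oral Cmax and AUC were taken over 0–24 h.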

[7] = test system: Rattus norvegicus; experiment: Antihypertensive activity in po dosed double transgenic rat overexpressing human renin and human angiotensinogen assessed as reduction in mean arterial pressure; assay type: functional, organism-based; conditions: Artery
Method in brief: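 Double-transgenic rats overexpressing human renin and human angiotensinogen, with telemetry. Each received a single oral dose of 6 or 30 mg/kg. The read-out was mean arterial pressure, reported as the peak change from dosing.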

[8] = AUC (0 to 24 hrs) in jugular vein cannulated Sprague-Dawley rat at 6 mg/kg, po by HPLC-MS analysis; assay type: ADME, organism-based; parameters: time < 24 hr, dose 6 mg/kg, route oral; conditions: plasma; method in brief: as §1
[9] = target: T2, Renin; experiment: Inhibition of human recombinant renin expressed in CHO cells using RE(EDANS)IHPFHLVIHTK(Dabcyl)R as substrate incubated for 1 hr prior to substrate addition measured after 2 hrs by FRET-based enzymatic assay

IC50 [1]: > 30000 nM | IC50 [2]: > 1000 nM | IC50 [3]: > 30000 nM | IC50 [4]: > 1000 nM | IC50 [5]: 300 nM | clearance [6]: 25 mL/min/kg | AUC(0-t) at 24 h [8]: 4.81 µM·h | IC50 [9]: 170 nM
SMILES: COCCCOc1cc(C(=O)N(C[C@@H]2CNC[C@H]2Cc2ccccc2)C(C)C)ccc1OC.Cl
Activity [7]: Dose-dependent effect
